How the values were obtained:
[1] = tested on: L1210; assay: Antitumor activity against mouse L1210 cells allografted in BDF1 mouse assessed as increase in life span at 50 mg/kg administered 6 times starting 24 hrs post challenge relative to control; format: functional; conditions: L1210, 24 h
Method in brief: (§1)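 L1210 leukemia cells, 10^6, inoculated ip; dosing started 24 h after inoculation, given daily as an aqueous solution at pH 8.0-8.4. Survival of treated versus control mice was read out as %ILS = (T/C − 1) × 100.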

[2] = Toxicity in Wistar rat administered as single dose; format: organism-based; conditions: in vivo
[3] = tested on: W256; assay: Antitumor activity against […] cells allografted in rat assessed as tumor growth inhibition at 60 mg/kg administered 14 times starting 7 days post challenge relative to control; conditions: W256, 7 days, read-out: TGI
[4] = tested on: L1210; assay: Antitumor activity against mouse L1210 cells allografted in BDF1 mouse assessed as increase in life span at 40 mg/kg administered 10 times starting 24 hrs post challenge relative to control; format: functional; conditions: L1210, 24 h; method in brief: as §1
[5] = tested on: L1210; assay: Antitumor activity against mouse L1210 cells allografted in BDF1 mouse assessed as increase in life span at 33 mg/kg administered 6 times starting 24 hrs post challenge relative to control; format: functional; conditions: L1210, 24 h; method in brief: as §1
[6] = tested on: W256; assay: Antitumor activity against […] cells allografted in rat assessed as tumor growth inhibition at 18 mg/kg administered 13 times starting 7 days post challenge relative to control; conditions: W256, 7 days, read-out: TGI
[7] = tested on: W256; assay: Antitumor activity against […] cells allografted in rat assessed as tumor growth inhibition at 100 mg/kg administered 13 times starting 7 days post challenge relative to control; conditions: W256, 7 days, read-out: TGI
[8] = tested on: L1210; assay: Antitumor activity against mouse L1210 cells allografted in BDF1 mouse assessed as increase in life span at 100 mg/kg administered 8 times starting 24 hrs post challenge relative to control; format: functional; conditions: L1210, 24 h; method in brief: as §1
[9] = tested on: L1210; assay: Antitumor activity against mouse L1210 cells allografted in BDF1 mouse assessed as increase in life span at 100 mg/kg administered 6 times starting 24 hrs post challenge relative to control; format: functional; conditions: L1210, 24 h; method in brief: as §1
[10] = tested on: L1210; assay: Antitumor activity against mouse L1210 cells allografted in BDF1 mouse assessed as increase in life span at 50 mg/kg administered 8 times starting 24 hrs post challenge relative to control; format: functional; conditions: L1210, 24 h; method in brief: as §1
[11] = tested on: L1210; assay: Antitumor activity against mouse L1210 cells allografted in BDF1 mouse assessed as increase in life span at 100 mg/kg administered 7 times starting 24 hrs post challenge relative to control; format: functional; conditions: L1210, 24 h; method in brief: as §1

Which ILS at 50 mg/kg [1] does the source give for `CC(NC(=O)c1ccc(N(C)Cc2cnc3nc(N)nc(N)c3n2)cc1)C(=O)NC(CCC(=O)O)C(=O)O` (stereo not given) here?
Its ILS at 50 mg/kg is 19%.

And the LD50 [2]?
The LD50 was 500 mg/kg.

What does the source list for `Nc1nc(N)c2nc(CNc3ccc(C(=O)NCC(=O)NC(CC(=O)O)C(=O)O)cc3)cnc2n1.O` (stereo not given)?
inhibition in vivo at 60 mg/kg [3]: 55%; ILS at 40 mg/kg [4]: 69%; LD50 [2]: 200 mg/kg

For `Nc1nc(N)c2nc(CNc3ccc(C(=O)NCC(=O)NC(CCC(=O)O)C(=O)O)cc3)cnc2n1.O` (stereo not given), which ILS at 33 mg/kg [5] is on record?
The ILS at 33 mg/kg was 14%.

And the inhibition in vivo at 18 mg/kg [6]?
The inhibition in vivo at 18 mg/kg was 30%.

What about the LD50 [2] of the same molecule?
Its LD50 is 400 mg/kg.

For `CN(Cc1cnc2nc(N)nc(N)c2n1)c1ccc(C(=O)NCC(=O)NC(CC(=O)O)C(=O)O)cc1.O` (stereo not given), which inhibition in vivo at 100 mg/kg [7] is on record?
The inhibition in vivo at 100 mg/kg was 41%.

What about the ILS at 100 mg/kg [8] of the same molecule?
The ILS at 100 mg/kg was 40%.

And the LD50 [2]?
The LD50 was 500 mg/kg.

For `CN(Cc1cnc2nc(N)nc(N)c2n1)c1ccc(C(=O)NCC(=O)NC(CCC(=O)O)C(=O)O)cc1.O` (stereo not given), which ILS at 100 mg/kg [8] is on record?
Its ILS at 100 mg/kg is 0%.

And the LD50 [2]?
Its LD50 is 830 mg/kg.

For `CN(CC(=O)NC(CCC(=O)O)C(=O)O)C(=O)c1ccc(N(C)Cc2cnc3nc(N)nc(N)c3n2)cc1.O` (stereo not given), which ILS at 100 mg/kg [9] is on record?
Its ILS at 100 mg/kg is 0%.

What about the LD50 [2] of the same molecule?
The LD50 was 1000 mg/kg.

For `CC(C)C[C@H](NC(=O)c1ccc(N(C)Cc2cnc3nc(N)nc(N)c3n2)cc1)C(=O)NC(CCC(=O)O)C(=O)O` (stereo not given in full), which ILS at 50 mg/kg [10] is on record?
Its ILS at 50 mg/kg is 0%.

And the LD50 [2]?
Its LD50 is 500 mg/kg.

What does the source list for `CN(Cc1cnc2nc(N)nc(N)c2n1)c1ccc(C(=O)N[C@@H](Cc2ccccc2)C(=O)NC(CC(=O)O)C(=O)O)cc1.O` (stereo not given in full)?
LD50 [2]: 1000 mg/kg; ILS at 100 mg/kg [11]: 0%

With `CN(Cc1cnc2nc(N)nc(N)c2n1)c1ccc(C(=O)N[C@@H](Cc2ccccc2)C(=O)NC(CCC(=O)O)C(=O)O)cc1.O` (stereo not given in full) as the molecule, how does the LD50 [2] read?
The LD50 was 500 mg/kg.
